Measured values as given in ChEMBL document CHEMBL3352237, “Synthesis and biological evaluation of novel peptide BF2 as an antibacterial agent against clinical isolates of vancomycin-resistant enterococci” (J Med Chem, 2014).

How the values were obtained:
Type in all cases: functional
Enterococcus faecium [1] = assay: Antibacterial activity against vancomycin-resistant Enterococcus faecium clinical isolate 3864 after overnight incubation by two-fold serial dilution method
Enterococcus [2] = assay: Bactericidal activity against […] after 24 hrs by two-fold serial dilution method; conditions: ATCC 29212, 24 h
Enterococcus faecalis [3] = assay: Antibacterial activity against vancomycin-resistant Enterococcus faecalis clinical isolate 27728 after overnight incubation by two-fold serial dilution method
Enterococcus faecalis [4] = assay: Bactericidal activity against vancomycin-resistant Enterococcus faecalis clinical isolate 5642 after 24 hrs by two-fold serial dilution method; conditions: isolate 5642, 24 h
Enterococcus faecalis [5] = assay: Bactericidal activity against vancomycin-resistant Enterococcus faecalis clinical isolate 387702 after 24 hrs by two-fold serial dilution method; conditions: isolate 387702, 24 h
Enterococcus faecium [6] = assay: Antibacterial activity against vancomycin-resistant Enterococcus faecium clinical isolate 147969 after overnight incubation by two-fold serial dilution method
Enterococcus faecium [7] = assay: Antibacterial activity against vancomycin-resistant Enterococcus faecium clinical isolate 28/211 after overnight incubation by two-fold serial dilution method
Enterococcus faecium [8] = assay: Antibacterial activity against vancomycin-resistant Enterococcus faecium clinical isolate 6/22 after overnight incubation by two-fold serial dilution method
Enterococcus faecium [9] = assay: Bactericidal activity against vancomycin-resistant Enterococcus faecium clinical isolate 10177 after 24 hrs by two-fold serial dilution method; conditions: isolate 10177, 24 h
Enterococcus faecium [10] = assay: Antibacterial activity against vancomycin-resistant Enterococcus faecium clinical isolate 15/213 after overnight incubation by two-fold serial dilution method
Enterococcus faecalis [11] = assay: Antibacterial activity against vancomycin-resistant Enterococcus faecalis clinical isolate 6093 after overnight incubation by two-fold serial dilution method
Enterococcus faecium [12] = assay: Bactericidal activity against vancomycin-resistant Enterococcus faecium clinical isolate 151495 after 24 hrs by two-fold serial dilution method; conditions: isolate 151495, 24 h
Enterococcus faecium [13] = assay: Bactericidal activity against vancomycin-resistant Enterococcus faecium clinical isolate 30/48 after 24 hrs by two-fold serial dilution method; conditions: isolate 30/48, 24 h
Enterococcus faecalis [14] = assay: Bactericidal activity against vancomycin-resistant Enterococcus faecalis clinical isolate 27728 after 24 hrs by two-fold serial dilution method; conditions: isolate 27728, 24 h
Enterococcus [15] = assay: Antibacterial activity against vancomycin-resistant Enterococcus ATCC 51299 after 18 to 20 hrs by checkerboard titration method in presence of linezolid
Enterococcus faecalis [16] = assay: Bactericidal activity against vancomycin-resistant Enterococcus faecalis clinical isolate 5648 after 24 hrs by two-fold serial dilution method; conditions: isolate 5648, 24 h
Enterococcus faecium [17] = assay: Bactericidal activity against vancomycin-resistant Enterococcus faecium clinical isolate 27/221 after 24 hrs by two-fold serial dilution method; conditions: isolate 27/221, 24 h
Enterococcus [18] = assay: Antibacterial activity against vancomycin-resistant Enterococcus ATCC 51299 after overnight incubation by two-fold serial dilution method
Enterococcus faecium [19] = assay: Antibacterial activity against vancomycin-resistant Enterococcus faecium clinical isolate 29/203 after overnight incubation by two-fold serial dilution method
Enterococcus faecalis [20] = assay: Antibacterial activity against vancomycin-resistant Enterococcus faecalis clinical isolate 5814 after overnight incubation by two-fold serial dilution method
Enterococcus faecalis [21] = assay: Bactericidal activity against vancomycin-resistant Enterococcus faecalis clinical isolate 6093 after 24 hrs by two-fold serial dilution method; conditions: isolate 6093, 24 h
Enterococcus faecalis [22] = assay: Bactericidal activity against vancomycin-resistant Enterococcus clinical isolate assessed as log reduction at 2 times MIC after 60 to 120 mins by serial dilution method
Procedure, shortened: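 Time-kill assay: enterococci exposed to peptide at 2× MIC, with viable counts read as log10 CFU/mL over a 60–120 min exposure. Run on ATCC 29212 and a clinical isolate.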

Enterococcus faecalis [23] = assay: Bactericidal activity against vancomycin-resistant Enterococcus faecalis clinical isolate 5814 after 24 hrs by two-fold serial dilution method; conditions: isolate 5814, 24 h
Enterococcus faecium [24] = assay: Antibacterial activity against vancomycin-resistant Enterococcus faecium clinical isolate 8/224 after overnight incubation by two-fold serial dilution method
Enterococcus faecium [25] = assay: Bactericidal activity against vancomycin-resistant Enterococcus faecium clinical isolate 12875 after 24 hrs by two-fold serial dilution method; conditions: isolate 12875, 24 h
Enterococcus faecium [26] = assay: Bactericidal activity against vancomycin-resistant Enterococcus faecium clinical isolate 3864 after 24 hrs by two-fold serial dilution method; conditions: isolate 3864, 24 h
Enterococcus [27] = assay: Bactericidal activity against vancomycin-resistant Enterococcus ATCC 51299 after 24 hrs by two-fold serial dilution method; conditions: ATCC 51299, 24 h
Enterococcus faecalis [28] = assay: Bactericidal activity against vancomycin-resistant Enterococcus faecalis clinical isolate 7077 after 24 hrs by two-fold serial dilution method; conditions: isolate 7077, 24 h
Enterococcus faecium [29] = assay: Bactericidal activity against vancomycin-resistant Enterococcus faecium clinical isolate 13246 after 24 hrs by two-fold serial dilution method; conditions: isolate 13246, 24 h
Enterococcus faecalis [30] = assay: Bactericidal activity against vancomycin-resistant Enterococcus faecalis clinical isolate 7079 after 24 hrs by two-fold serial dilution method; conditions: isolate 7079, 24 h
Enterococcus faecium [31] = assay: Bactericidal activity against vancomycin-resistant Enterococcus faecium clinical isolate 31176 after 24 hrs by two-fold serial dilution method; conditions: isolate 31176, 24 h
Enterococcus faecalis [32] = assay: Antibacterial activity against vancomycin-resistant Enterococcus faecalis clinical isolate 7670 after overnight incubation by two-fold serial dilution method
Enterococcus faecium [33] = assay: Bactericidal activity against vancomycin-resistant Enterococcus faecium clinical isolate 12/266 after 24 hrs by two-fold serial dilution method; conditions: isolate 12/266, 24 h
Enterococcus faecalis [34] = assay: Bactericidal activity against vancomycin-resistant Enterococcus faecalis clinical isolate 7670 after 24 hrs by two-fold serial dilution method; conditions: isolate 7670, 24 h
Enterococcus faecium [35] = assay: Bactericidal activity against vancomycin-resistant Enterococcus faecium clinical isolate 8/224 after 24 hrs by two-fold serial dilution method; conditions: isolate 8/224, 24 h
Enterococcus faecalis [36] = assay: Antibacterial activity against vancomycin-resistant Enterococcus faecalis clinical isolate 22/203 after overnight incubation by two-fold serial dilution method
Enterococcus faecium [37] = assay: Antibacterial activity against vancomycin-resistant Enterococcus faecium clinical isolate 23/240 after overnight incubation by two-fold serial dilution method
Enterococcus faecium [38] = assay: Antibacterial activity against vancomycin-resistant Enterococcus faecium clinical isolate 7/27 after overnight incubation by two-fold serial dilution method
Enterococcus faecium [39] = assay: Antibacterial activity against vancomycin-resistant Enterococcus faecium clinical isolate 27/221 after overnight incubation by two-fold serial dilution method
Enterococcus faecium [40] = assay: Antibacterial activity against vancomycin-resistant Enterococcus faecium clinical isolate 27/16917 after overnight incubation by two-fold serial dilution method; conditions: isolate 27/1691
Enterococcus faecalis [41] = assay: Bactericidal activity against vancomycin-resistant Enterococcus faecalis clinical isolate 21/235 after 24 hrs by two-fold serial dilution method; conditions: isolate 21/235, 24 h
Enterococcus faecalis [42] = assay: Bactericidal activity against vancomycin-resistant Enterococcus faecalis clinical isolate 7846 after 24 hrs by two-fold serial dilution method; conditions: isolate 7846, 24 h
Enterococcus faecium [43] = assay: Bactericidal activity against vancomycin-resistant Enterococcus faecium clinical isolate 16115 after 24 hrs by two-fold serial dilution method; conditions: isolate 16115, 24 h
Enterococcus faecalis [44] = assay: Antibacterial activity against vancomycin-resistant Enterococcus faecalis clinical isolate 21/235 after overnight incubation by two-fold serial dilution method
Enterococcus faecalis [45] = assay: Antibacterial activity against vancomycin-resistant Enterococcus faecalis clinical isolate 5648 after overnight incubation by two-fold serial dilution method

Substance: H-RWRLLLLKKH-OH
- MIC (Enterococcus faecium [1]): 6.25 µg/mL
- MBC (Enterococcus [2]): 25 µg/mL
- MIC (Enterococcus faecalis [3]): 6.25 µg/mL
- MBC (Enterococcus faecalis [4]): 25 µg/mL
- MBC (Enterococcus faecalis [5]): 25 µg/mL
- MIC (Enterococcus faecium [6]): 12.5 µg/mL
- MIC (Enterococcus faecium [7]): 12.5 µg/mL
- MIC (Enterococcus faecium [8]): 12.5 µg/mL
- MBC (Enterococcus faecium [9]): 25 µg/mL
- MIC (Enterococcus faecium [10]): 6.25 µg/mL
- MIC (Enterococcus faecalis [11]): 12.5 µg/mL
- MBC (Enterococcus faecium [12]): 25 µg/mL
- MBC (Enterococcus faecium [13]): 25 µg/mL
- MBC (Enterococcus faecalis [14]): 25 µg/mL
- fractional inhibitory concentration index (FICI) (Enterococcus [15]): 2.1
- MBC (Enterococcus faecalis [16]): 25 µg/mL
- MBC (Enterococcus faecium [17]): 25 µg/mL
- MIC (Enterococcus [18]): 25 µg/mL
- MIC (Enterococcus faecium [19]): 12.5 µg/mL
- MIC (Enterococcus faecalis [20]): 12.5 µg/mL
- MBC (Enterococcus faecalis [21]): 25 µg/mL
- MBC (Enterococcus faecalis [22]): 25 µg/mL
- MBC (Enterococcus faecalis [23]): 25 µg/mL
- MIC (Enterococcus faecium [24]): 12.5 µg/mL
- MBC (Enterococcus faecium [25]): 25 µg/mL
- MBC (Enterococcus faecium [26]): 25 µg/mL
- MBC (Enterococcus [27]): 25 µg/mL
- MBC (Enterococcus faecalis [28]): 25 µg/mL
- MBC (Enterococcus faecium [29]): 25 µg/mL
- MBC (Enterococcus faecalis [30]): 25 µg/mL
- MBC (Enterococcus faecium [31]): 25 µg/mL
- MIC (Enterococcus faecalis [32]): 12.5 µg/mL
- MBC (Enterococcus faecium [33]): 25 µg/mL
- MBC (Enterococcus faecalis [34]): 25 µg/mL
- MBC (Enterococcus faecium [35]): 25 µg/mL
- MIC (Enterococcus faecalis [36]): 12.5 µg/mL
- MIC (Enterococcus faecium [37]): 12.5 µg/mL
- MIC (Enterococcus faecium [38]): 12.5 µg/mL
- MIC (Enterococcus faecium [39]): 12.5 µg/mL
- MIC (Enterococcus faecium [40]): 12.5 µg/mL
- MBC (Enterococcus faecalis [41]): 25 µg/mL
- MBC (Enterococcus faecalis [42]): 25 µg/mL
- MBC (Enterococcus faecium [43]): 25 µg/mL
- MIC (Enterococcus faecalis [44]): 12.5 µg/mL
- MIC (Enterococcus faecalis [45]): 12.5 µg/mL
